Compound activity from PubChem BioAssay.
Hits are enriched below; roughly 4.8% of the tested compounds scored in any of these assays.
WT yeast gro inh = growth inhibition of WT strain, primary screen, mitochondrial fusion inhibitor project, WT and mutant strains, chemical genetic; 190,000 tested, 2.1% active; mitochondrial fusion phenotypic screen; inhibition, % at 10 µM; in the data active = inhibition above about 58%; tested in S. cerevisiae
CSC inhib = cancer stem cell viability inhibitors, primary screen, luminescence. AID 2717, 2010. cancer stem cell-like cells viability. inhibition, % at 7.5 µM. 300,000 tested, 1.1% active; in the data active = inhibition above about 75%; inconclusive = no clear call, values can overlap the other calls; tested in HMLE shEcad cells
SUMO Mot1 rescue = yeast Mot1-301 growth rescue at high temperature, primary screen, SUMOylation pathway inhibitor project, S. cerevisiae, ATP luminescence, 38.5C; S. cerevisiae Mot1-301 growth rescue; percent above DMSO median, 100 means doubled; growth rescue, % at 18.8 µM; 320,000 tested, 1% active; AID 2716, 2010;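 active = every valid replicate shows activation above 250% relative to neutral control wells; inactive = the rest, any valid replicate at or below 250%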;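 also: OY570 slx delta 5 strain wells were the positive control but not used for scaling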
Beta cell apopt = inhibitors of cytokine-induced beta cell apoptosis, primary screen, luminescence | INS-1E cytokine-induced death, ATP luminescence, 48 h; percent of positive-control rescue, neutral wells zero | protection from apoptosis, % (concentration not given with the values) | 300,000 tested, 0.8% active | AID 435005, 2010;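 active = Every replicate reaches about 75%, or at least half do and their mean reaches it too, limit read from the data; inconclusive = At least half of replicates reach the limit but their mean does not; inactive = Under half of replicates reach the limit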;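 also: 0% = cytokine-treated negative control wells and 100% = positive control rescue; higher means more ATP so stronger rescue from cytokine killing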
T cruzi inh = inhibitors of intracellular T. cruzi growth, primary screen, luminescence, NIH3T3 host cells. T. cruzi beta-gal in NIH3T3, 90 h. 300,000 tested, 1.4% active. AID 1885, 2009. inhibition, % (concentration not given with the values);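 active = mean inhibition across valid replicates above about 55%, limit read from the data; inconclusive = mean below that limit but half or more replicates reach it; inactive = mean below it, under half of replicates reach it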;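 also: signal also drops with host cell toxicity which is not excluded here; 0% = plate median of DMSO wells and 100% = zero luminescence signal; higher percent means less beta-gal luminescence so fewer parasites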
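Material: NIH/3T3 host cells with β-galactosidase reporter T. cruzi; Input: 5,000 host fibroblasts per well; Medium: DMEM, 2% fetal bovine serum; Compound: 50 nL DMSO compound solution per well; Schedule: 3 h host attachment, then at least 90 h co-culture; Detection: luminescent β-galactosidase signal after 60 min lysis.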
Efflux pump inh = inhibitors of Candida efflux pumps in yeast, primary screen, S. cerevisiae, Nile Red, multiplex; 330,000 tested, 0.44% active; AID 485275, 2010; inhibition, % at 10 µM; S. cerevisiae Candida pump triplex;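 active = plate passing quality check with inhibition over a set limit, or well fluorescence over plate mean plus 4 SD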;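 also: Nile Red retained in pooled yeast measured as flow cytometry median fluorescence; 0% = buffer negative control and 100% = Enniatin B positive control; higher means more Nile Red kept so more efflux inhibition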
An asterisk follows results filed as active; ? = inconclusive; nt = no result given.

SMILES	WT yeast gro inh	CSC inhib	SUMO Mot1 rescue	Beta cell apopt	T cruzi inh	Efflux pump inh
Cc1cc(=O)oc(C)c1C(=O)Nc1ccc2ncccc2c1	1.1	nt	9.6	-10.7	3.7	0.0
CCN(c1ccccc1)S(=O)(=O)c1ccc(C(=O)Nc2nnc(C3CC3)o2)cc1	1.7	32.2	428.3	3.4	71.8*	-0.1
COc1cc(Cl)c(C)cc1NC(C)C(=O)Nc1cc(C(F)(F)F)ccc1N1CCOCC1 (stereo unspecified)	65.4*	42.0	1.3	0.4	7.8	-0.3
CC(=O)C(N=Nc1ccccc1)(Sc1nnc(-c2ccccc2)n1-c1ccccc1)C(=O)Nc1ccccc1 (stereo unspecified)	27.7	4.3	-2.5	2.6	45.3	0.3
Cc1cc(Nc2cccc(C(F)(F)F)c2)n2nc(C)nc2n1	79.1*	-16.8	-8.8	-12.6	-9.4	0.1
COC(c1ccccc1)c1nc2ccccc2[nH]c1=O (stereo unspecified)	nt	4.0	-37.5	0.7	-7.0	0.0
O=C(C1=C[C@@H](c2ccccc2)C[C@@H](OCc2ccc(CO)cc2)O1)N1CCCCCCC1	-2.5	1.4	8.0	2.6	20.5	-0.2
COc1ccc(NS(=O)(=O)c2cccc(C(=O)N/N=C(\C)c3ccc(-n4ccnc4)cc3)c2)cc1	7.2	95.2*	60.3	2.5	10.7	0.1
O=C(c1ccc(-c2nnc(-c3ccccc3)o2)cc1)N1CCCCCC1	65.4*	45.2	-22.9	2.7	-1.1	0.2
C=CCn1c(O)c(C2=c3ccccc3=NC2=O)c2ccccc21	nt	96.4*	29.1	7.3	?	-0.1
Cc1ccc(OCCN2CCN(c3ncnc4sc(C)c(C)c34)CC2)cc1	48.6	40.7	-15.9	113.7*	-26.9	0.5
Cc1ccc(C)c(N(CC(=O)NCc2ccco2)C(=O)CNS(=O)(=O)c2ccccc2)c1	nt	-0.7	3.1	-0.4	-2.5	0.1
CCCOC(=O)c1ccc(Oc2cn[nH]c2-c2ccc(OCC)cc2O)cc1	-11.5	-7.2	-12.5	-0.7	-2.9	-0.2
Cc1nn(Cc2ccc(Cl)cc2)c(C)c1NC(=O)CSc1nc2c(c(C(F)(F)F)n1)CCc1ccccc1-2	-8.2	29.5	10.1	34.9	60.5*	0.2
CC(NC(=O)CNC(=O)C1O[C@@H]2OC(C)(C)O[C@@H]2[C@H]2OC(C)(C)O[C@@H]12)C(=O)O (stereo partly specified)	3.2	-6.3	5.8	-6.1	-19.1	-0.1
O=C(COc1ccc2c(-c3ccccc3)cc(=O)oc2c1)NC1CCS(=O)(=O)C1 (stereo unspecified)	nt	-5.4	6.1	-2.3	nt	-0.2
CCc1c(C(=O)NNC(=S)NCCc2ccccc2)csc1C	2.9	nt	-19.4	6.6	-7.6	0.0
Cc1cc(NC(c2cccnc2)c2ccc3cccnc3c2O)no1 (stereo unspecified)	-0.2	nt	15.5	104.0*	50.0	0.0
CCN(CC(=O)NCc1cccs1)C(=O)c1ccc([N+](=O)[O-])o1	nt	1.7	-3.4	-15.0	63.5*	-0.2
CN(C)CCCN(C(=O)c1cc2cc([N+](=O)[O-])ccc2s1)c1nc2cc3c(cc2s1)OCCO3	nt	63.4	-28.7	nt	63.0*	0.7
O=C1OC(/C=C/c2ccccc2)=NC/1=C/C=C/c1ccccc1	-2.6	nt	11.6	nt	-11.5	0.0
Cc1ccc(OCCCCNC2CCCCC2)c(C)c1	25.3	36.0	29.0	4.0	54.7*	0.0
O=C(Nc1ccccc1)c1ccc(N2CCN(c3ccccc3)CC2)c(S(=O)(=O)N2CCOCC2)c1	20.2	4.0	nt	13.7	56.3*	0.0
O=C(c1cn(-c2ccccc2)nc1-c1ccc(Cl)cc1)N1CCOCC1	-1.0	-2.1	331.1*	0.1	2.0	-0.1
COC(=O)c1ccc(CN2CCCC(CNC(=O)Cc3ccc(OC)cc3)C2)cc1 (stereo unspecified)	nt	-1.9	10.1	nt	39.7	-0.1
SMILES	WT yeast gro inh	CSC inhib	SUMO Mot1 rescue	Beta cell apopt	T cruzi inh	Efflux pump inh
CCc1ccc(C(C)NC(=O)/C(C#N)=C\c2cn[nH]c2-c2ccccc2)cc1 (stereo unspecified)	59.0*	22.8	-2.0	0.7	30.1	-0.1
COc1cc(/C=N/NC(=O)Cc2cccs2)c([N+](=O)[O-])cc1OC	-4.8	-6.4	0.7	nt	-4.2	-0.1
Cc1cc(C)n2nc(SCC(=O)c3c(N)n(CC(C)C)c(=O)n(C)c3=O)nc2n1	0.5	-2.8	-21.6	4.3	-15.7	0.0
COc1ccccc1-c1oc2ccccc2c1C#CC1(O)CCCCC1	nt	65.3	1.7	-5.8	nt	-0.1
C/C(=N\NC(=O)c1ccccc1NC(=O)c1ccc(Cl)cc1)c1ccncc1	98.3	136.4*	-63.9	102.5*	-29.0	-0.3
COc1ccc(-c2noc3c2-c2nc(-c4ccccc4C)sc2CC3)cc1	nt	75.8*	11.9	1.1	-4.3	0.1
COc1cc(C(=O)Nc2nc(-c3ccc(F)cc3)cs2)ccc1OCC(=O)N1CCOCC1	6.4	-5.6	nt	29.2	60.1*	-1.1
O=C(O)c1cccc(-n2sc3ccccc3c2=O)c1	nt	19.3	-32.5	-16.3	nt	-0.1
CCCN1C(=O)c2ccccc2NC1c1ccc(Cl)c(Cl)c1 (stereo unspecified)	nt	-6.6	-5.1	1.8	8.2	0.0
CCC(=NNC(=O)c1ccc2c(c1)nc(C)n2CC)c1cc(F)ccc1O	nt	20.6	-5.5	89.7*	nt	-0.1
Cc1c(C(O)CN2CCN(Cc3ccc4c(c3)OCO4)CC2)c2ccccc2n1C (stereo unspecified)	17.1	5.2	27.4	0.0	66.5*	0.0
CC(=O)N(CCC(Cc1ccccc1)c1ccc2c(c1)OCO2)Cc1ccccc1F (stereo unspecified)	77.8*	23.9	565.3	-6.7	25.2	0.1
O=[N+]([O-])c1cccnc1NCc1cccs1	13.0	-4.4	-11.5	-7.5	0.0	0.1
O=C(c1ccc(Br)o1)N(Cc1ccccc1)Cc1ccccc1	78.8*	12.5	1.5	-3.9	2.2	0.0
COc1ccc(NS(=O)(=O)c2cccc(C(=O)N/N=C(\C)c3ccncc3)c2)cc1	-6.3	-6.6	210.9	-3.0	-8.7	-0.1
Cc1cc(C)c2c(N)c(C(=O)c3ccc(Cl)cc3Cl)sc2n1	1.7	10.8	96.8	15.9	39.0	0.2
CCOc1cccc(OCCCNCCCOC)c1	60.4*	-2.7	94.1	-8.1	-22.5	0.1
CN1CCN(C(=O)CCN2C(=O)/C(=C\c3ccccc3F)SC2=S)CC1	nt	29.2	-5.4	-63.8	1.0	0.0
O=[N+]([O-])c1cc([N+](=O)[O-])c(N2CCCCCC2)cc1NCCO	80.2*	70.3	-10.8	-12.1	10.2	-0.2
CN(CCO)c1cc(Sc2nc3ccccc3s2)c2nonc2c1[N+](=O)[O-]	5.8	103.4*	165.9	55.9	46.0	0.1
C[C@H](CO)N1C[C@H](C)[C@@H](CN(C)S(C)(=O)=O)Oc2c(NC(=O)Nc3ccccc3)cccc2C1=O	nt	nt	nt	nt	nt	0.0
COc1ccc(CNc2oc(COc3ccc(Cl)cc3)nc2C#N)cc1	70.8*	nt	-1.6	-4.8	66.3*	0.0
